Source: PubChem BioAssay
Hits are enriched below; roughly 1.5% of the tested compounds scored in any of these assays.
APJ ag – APJ receptor agonism; P35414; CHO-K1 APJ PathHunter beta-arrestin, luminescence; 0% DMSO wells, 100% apelin; hit rate 0.11% among 330,000; activation, % at 20 µM; AID 2520;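 active = activation more than six SD over the plate average, tested at 20 µM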;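 also: 0% = DMSO alone and 100% = apelin-13 at 10 nM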
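Material: CHO-K1 APJ beta-arrestin complementation cell line; Input: cell density 1000 per well; Incubation: compound stimulation 90 min at 25 °C, detection 60 min; Signal: luminescence from split beta-galactosidase complementation, Galacton Star/Emerald II substrate; Controls: DMSO-only wells as negative, 10 nM Apelin-13 as positive control.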
EBI2 block – blocks human EBI2 receptor beta-arrestin signaling. hit rate 0.81% among 360,000. EBI2 beta-arrestin recruitment, luminescence, 7a,25-OHC stimulated. AID 651636. P32249. inhibition, % at 5 µM; in the data active = inhibition above about 38%;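 also: enzyme fragment complementation signal reports receptor beta-arrestin coupling in cells; 0% = agonist plus DMSO wells and 100% = wells without agonist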
CXCR6 block – CXCR6 (human) receptor inhibition. AID 602244. O00574. inhibition, % at 20 µM. CHO-K1 PathHunter CXCR6 beta-arrestin, luminescence. hit rate 0.36% among 360,000; in the data active = inhibition above about 34%, passing the limit was not always enough;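 also: antagonist mode with CXCL16 agonist at 10 nM final; 0% = 10 nM CXCL16 with DMSO and 100% = unstimulated wells without agonist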
Target sequence (O00574 whole entry, looked up): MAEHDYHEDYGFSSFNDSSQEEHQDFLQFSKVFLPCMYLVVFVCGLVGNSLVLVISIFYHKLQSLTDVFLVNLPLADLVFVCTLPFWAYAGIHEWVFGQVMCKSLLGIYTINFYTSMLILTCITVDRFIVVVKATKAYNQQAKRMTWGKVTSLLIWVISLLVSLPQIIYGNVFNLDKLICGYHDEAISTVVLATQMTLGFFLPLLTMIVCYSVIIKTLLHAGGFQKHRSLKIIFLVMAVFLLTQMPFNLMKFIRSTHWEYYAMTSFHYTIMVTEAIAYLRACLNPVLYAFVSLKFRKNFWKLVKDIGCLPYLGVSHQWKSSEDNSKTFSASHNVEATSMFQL
CCR6 antagonist – blocks CCL20-driven beta-arrestin recruitment at human CCR6; P51684; CHO-K1 CCR6 PathHunter beta-arrestin, luminescence, CCL20-stimulated; inhibition, % at 20 µM; hit rate 0.49% among 340,000;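 active = compounds whose inhibition of the agonist-driven luminescence signal at 20 µM reaches about 50%, limit read from the data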;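 also: cells stimulated with CCL20 at 14 nM final; plate controls were DMSO with CCL20 for no effect and DMSO without agonist for full effect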
Target sequence (P51684 whole entry, looked up): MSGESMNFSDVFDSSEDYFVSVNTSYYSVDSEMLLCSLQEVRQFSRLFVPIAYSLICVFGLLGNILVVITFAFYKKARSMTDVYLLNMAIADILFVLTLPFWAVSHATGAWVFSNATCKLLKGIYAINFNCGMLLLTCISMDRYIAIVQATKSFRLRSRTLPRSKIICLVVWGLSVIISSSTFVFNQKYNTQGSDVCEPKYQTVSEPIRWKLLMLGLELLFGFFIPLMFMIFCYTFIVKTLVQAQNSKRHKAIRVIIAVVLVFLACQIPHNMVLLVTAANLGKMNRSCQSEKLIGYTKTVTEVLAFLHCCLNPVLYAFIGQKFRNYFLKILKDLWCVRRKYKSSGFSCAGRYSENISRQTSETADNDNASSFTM
APJ antagonist – antagonists of human APJ apelin receptor. CHO-K1 APJ beta-arrestin complementation, luminescence. hit rate 0.32% among 330,000. inhibition, % at 20 µM. P35414;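 active = inhibition above about 40% at 20 µM, limit read from the data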;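 also: cells challenged with 10 nM apelin-13 agonist together with compound; plate controls were apelin-13 plus DMSO wells for no effect and DMSO wells lacking apelin-13 for full effect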
EBI2 antag conf – EBI2 (human) antagonism, single concentration confirmation; inhibition, % at 5 µM; hit rate 29% among 2,400; AID 651997; EBI2 beta-arrestin luminescence, 7a,25-OHC antagonism; shares compounds with EBI2 block;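 active = inhibition of at least 50%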
EBI2 agonist – activates EBI2, counter-screen for EBI2 antagonists; shares compounds with EBI2 block; EBI2-expressing cells, agonist mode, luminescence, 60 min; 0% vehicle, 100% 7α,25-dihydroxycholesterol control; activation, % at 5 µM; 2,400 tested, under 10 active;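 active = activation of at least 50%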
bGal cs – inhibits E. coli beta-galactosidase, counter-screen for EBI2 antagonists; purified beta-galactosidase, luminescent Galacton Star, 15 min; shares compounds with EBI2 block; hit rate 1% among 2,400; AID 652176; inhibition, % at 5 µM;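 active = replicate-average signal at least 3 plate SD below neutral wells, shown as high inhibition, flagging enzyme-inhibiting false positives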;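 also: 0% = DMSO wells with enzyme and 100% = wells lacking enzyme; higher means stronger loss of beta-gal luminescence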
An asterisk follows results filed as active; · = no result given.

SMILES | APJ ag | EBI2 block | CXCR6 block | CCR6 antagonist | APJ antagonist | EBI2 antag conf | EBI2 agonist | bGal cs
Cc1ccccc1NC(=O)CCN1CCc2ccccc2C1 | -2 | 0 | 1 | 3 | 13 | · | · | ·
O=C(NC(=S)Nc1ccccc1Br)c1ccc2c(c1)OCO2 | -5 | 4 | 14 | 25 | -19 | · | · | ·
COc1ccc(OCC(O)Cn2cnc(-c3ccc(Br)cc3)c2)cc1 (configuration not stated) | -3 | 48* | -10 | -9 | 2 | 40 | 1 | 6
COc1cc(C2Nc3cc(C)c(C)cc3NC3=C2C(=O)CC(C)(C)C3)ccc1OC(C)=O (configuration not stated) | -1 | 1 | 2 | 3 | -21 | · | · | ·
Cc1c(N2C(=O)/C(=C3/C(=O)N(C)c4ccccc43)SC2=S)c(=O)n(-c2ccccc2)n1C | -1 | 8 | 28 | 37 | -10 | · | · | ·
CCCCn1nnnc1C(c1cc2ccccc2o1)N1CCN(C/C=C/c2ccccc2)CC1 (configuration not stated) | · | 62* | 0 | · | · | 34 | 0 | 6
CC1CCN(C(=O)c2cc3c(ccc4ccccc43)o2)CC1 | -6 | 82* | 5 | 31 | -20 | 62* | 0 | -5
S=c1[nH]nc(-c2cc(-c3ccccc3)n[nH]2)n1/N=C/C(Br)=C/c1ccccc1 | -2 | 52* | 4 | 13 | 3 | 48 | 0 | 8
CC(=O)Oc1ccc2c(=O)c(Oc3ccccc3)coc2c1OC(C)=O | 4 | 4 | -6 | 8 | -24 | · | · | ·
O=C(NCCOc1ccccc1F)c1cc([N+](=O)[O-])ccc1N1CCOCC1 | -4 | 24 | -8 | 3 | 16 | · | · | ·
CC1CCCC(C)N1CC(O)COCc1ccccc1F (configuration not stated) | -1 | 3 | 11 | -11 | 12 | · | · | ·
OC(COc1ccc2cc(Br)ccc2c1)CN1CCCC1 (configuration not stated) | 3 | 21 | 1 | 20 | -2 | · | · | ·
CCOC(=O)C1CCN(C(=O)c2cc3c(ccc4ccccc43)o2)CC1 | -5 | 78* | -5 | 35 | 13 | 64* | -1 | -11
CCOc1ccc2nc(COC(=O)c3cccs3)c(C(=O)c3ccccc3)[n+]([O-])c2c1 | -2 | 47* | 4 | 14 | 5 | 24 | 0 | 7
Cc1ccc(NC(=O)C2CCCN(S(=O)(=O)c3ccc(-n4cnnn4)cc3)C2)cc1 (configuration not stated) | 1 | -2 | -8 | 15 | -2 | · | · | ·
CCc1ccc(-c2n[nH]nc2C2=CC(=O)C[C@H](c3ccc(F)cc3)C2)cc1 | · | 54* | -1 | · | · | 14 | -2 | -7
C[N+](C)(C)CCC(=O)N1C/C(=C/c2ccccc2)C(=O)/C(=C\c2ccccc2)C1 | · | 3 | 8 | 13 | · | · | · | ·
COc1ccc(C(c2nnnn2-c2ccc3c(c2)OCCO3)N2CCN(C/C=C/c3ccccc3)CC2)cc1 (configuration not stated) | · | 60* | 19 | · | · | 41 | 2 | 0
COc1ccc(NC(=O)c2ccc(OC(=S)N(C)c3ccc(OC)cc3)cc2)cc1 | 6 | 86* | -5 | 6 | -11 | 74* | -2 | -9
CN(C)c1ccc(C(=O)C=Cc2ccc([N+](=O)[O-])cc2)cc1 | · | 53* | -7 | · | · | 27 | 0 | -8
CC(C)Cc1ccc(-c2cc3nc(NCCc4ccc(S(N)(=O)=O)cc4)ccn3n2)cc1 | · | 66* | -8 | · | · | 50 | -1 | -13
Cc1cc2nc(-c3ccc(C#N)cc3)c(Cc3cccc(F)c3)n2c(C)c1Br | · | 44* | 5 | · | · | 43 | -1 | -16
Cc1ccc(CCNC(=O)C23CN(Cc4ccccc4)CC2C(c2cccc([N+](=O)[O-])c2)=NO3)cc1 (configuration not stated) | -1 | 63* | 5 | 5 | 2 | 43 | 2 | 7
O=C(NCc1ccc(Cl)cc1)C1CCN(S(=O)(=O)c2cccnc2)CC1 | 7 | 50* | -1 | -2 | -6 | 23 | 1 | 4
COc1cc2c(cc1NC(=S)NC(=O)/C=C/c1ccc(OC)c(OC)c1)oc1ccccc12 | · | -2 | 0 | 15 | · | · | · | ·
SMILES | APJ ag | EBI2 block | CXCR6 block | CCR6 antagonist | APJ antagonist | EBI2 antag conf | EBI2 agonist | bGal cs
Cc1cccc(C(=O)N2CCC(c3nc(-c4ccc(S(=O)(=O)N5CCOCC5)cc4)no3)CC2)c1 | -3 | 79* | 0 | 11 | -8 | 54* | 2 | 2
C=C(C)C1Cc2c(C)nn(-c3cccc4ccccc34)c2C1 (configuration not stated) | -2 | 32* | -3 | 10 | 17 | 41 | -1 | 8
O=C(CSc1n[nH]c(=O)[nH]c1=O)Nc1ccc(C(=O)O)cc1 | -3 | 49* | -3 | 12 | 12 | 15 | 0 | -10
COc1ccc2[nH]c(=O)cc(C(=O)O)c2c1 | 0 | -7 | 0 | 6 | -4 | · | · | ·
N#Cc1ccc(NCC(=O)Nc2ccc(S(=O)(=O)N3CCCCC3)cc2)cc1 | 2 | 7 | 1 | 2 | -13 | · | · | ·
Fc1ccc(-c2nnc(Cc3ccc(Cl)cc3)o2)cc1 | -1 | -1 | 3 | 10 | 14 | · | · | ·
O=C(CN(C(=O)CCC(=O)Nc1nccs1)c1cccc(C(F)(F)F)c1)NCC1CCCO1 (configuration not stated) | -4 | -2 | 2 | 9 | 3 | · | · | ·
CCOC(=O)C1CN(S(=O)(=O)c2ccc(C)cc2)CCN1S(=O)(=O)c1ccc(C)cc1 (configuration not stated) | 3 | 44* | -3 | 13 | -7 | 8 | -1 | -13
Cc1noc(C)c1C(=O)NCCc1c(C)[nH]c2ccccc12 | 1 | 3 | -5 | 10 | 12 | · | · | ·
CCOc1ccccc1NC(=O)c1ccc(C(=O)Nc2ccccc2OCC)nc1 | 0 | -21 | -8 | -13 | -3 | · | · | ·
CCOc1ccc(OCC(=O)N2CCC3(CC2)CC(=O)c2ccccc2O3)cc1 | -1 | 84* | -1 | 13 | -47 | 52* | 0 | -17
COc1ccc(OCc2nnc(SCC(=O)N3C(C)CCCC3C)o2)cc1 (configuration not stated) | -4 | 46* | -5 | 21 | 3 | 24 | 1 | 7
O=C(C1CCN(S(=O)(=O)c2cccc3cccnc23)CC1)N1CCCCC1 | 0 | 2 | -1 | 5 | -58 | · | · | ·
Cc1ccc(C(=O)CCC(=O)N2CCN(C/C=C/c3ccccc3)CC2)cc1 | · | 11 | -4 | · | · | · | · | ·
COc1ccc(NC(=O)/C(C#N)=C/c2c(C)nn(-c3ccc(F)cc3)c2Cl)cc1OC | 5 | 70* | -2 | 12 | 0 | 53* | 0 | -13
COCCCNC(=O)c1ccc2c(=O)n(Cc3ccc(Cl)cc3)c(=S)[nH]c2c1 | -2 | 0 | 3 | 14 | 16 | · | · | ·
COc1cc(C(=O)N2CCN(CC(O)COc3ccccc3)CC2)cc(OC)c1OC (configuration not stated) | 2 | -2 | -5 | 3 | -1 | · | · | ·
